# Bioassay records deposited in PubChem BioAssay by The Scripps Research Institute Molecular Screening Center.
# MBD2 DNA inh: blocks human MBD2 binding to methylated DNA; inhibition, % at 4.4 µM; Q9UBB5; AID 686964; actives 0.31% (n = 370,000); TR-FRET, MBD2 binding to methylated oligonucleotide; in the data active means inhibition above about 13%
# Target sequence (Q9UBB5 whole entry, looked up): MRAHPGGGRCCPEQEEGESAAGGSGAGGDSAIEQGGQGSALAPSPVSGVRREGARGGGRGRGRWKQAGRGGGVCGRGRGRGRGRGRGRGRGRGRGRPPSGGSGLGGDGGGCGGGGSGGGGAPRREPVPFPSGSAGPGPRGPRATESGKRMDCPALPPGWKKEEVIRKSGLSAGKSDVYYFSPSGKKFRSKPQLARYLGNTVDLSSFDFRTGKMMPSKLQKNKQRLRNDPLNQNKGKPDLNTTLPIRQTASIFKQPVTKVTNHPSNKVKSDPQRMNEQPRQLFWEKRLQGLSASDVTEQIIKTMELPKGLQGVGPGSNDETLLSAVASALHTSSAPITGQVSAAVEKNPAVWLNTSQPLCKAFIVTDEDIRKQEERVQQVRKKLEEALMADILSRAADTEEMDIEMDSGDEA
# HCV core dimer: blocks dimerization of HCV core protein; actives 0.33% (n = 300,000); inhibition, % at 5 µM; AID 1899; TR-FRET GST/Flag-core106 dimerization, 1536-well;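 active means inhibition above the mean of all tested compounds plus 3 SD, set per screening campaign, cut at about 45% in these data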
#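 Material: Tagged HCV core106 pair (GST and Flag) | Amount: GST-core106 13.5 nM, Flag-core106 17 nM | Medium: KF-containing HEPES buffer, pH 7.45, DTT, CHAPS, BSA | Reagent: Eu donor and XL665 acceptor anti-tag antibodies | Schedule: 4 h at 22.5 °C | Technique: Time-resolved FRET, ex 340 nm, em 617 and 671 nm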
# LEDGF integ inh: blocks HIV-1 LEDGF/p75-dependent DNA integration; TR-FRET IN-LEDGF/p75 DNA integration, Eu/Cy5; inhibition, % at 3.7 µM; actives 0.64% (n = 370,000); AID 743269;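 active means inhibition above the screen-wide mean plus 3 SD, cut at about 13% in these data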;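 further: signal is the Cy5 over europium emission ratio at 671 and 618 nm; 0% = plate median of compound wells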
# UHRF1 binding: blocks human UHRF1 binding to methylated DNA. Q96T88. UHRF1 binding to methylated oligo, TR-FRET. inhibition, % at 4.4 µM. actives 0.75% (n = 370,000); in the data active means inhibition above about 21%;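 further: UHRF1 SRA domain binding a hemimethylated CpG hairpin DNA probe; 0% = median of test compound wells and 100% = reference inhibitor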
# TDP2 absorb: blocks human TDP2 phosphodiesterase activity. O95551. recombinant TDP2, T5PNP hydrolysis, p-nitrophenol absorbance 415 nm. inhibition, % at 12.8 µM. actives 0.34% (n = 370,000);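 active means inhibition above the mean of all tested compounds plus 3 SD, set per campaign, cut at about 25% in these data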;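 further: 0% = DMSO with enzyme and 100% = buffer with substrate but no TDP2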
#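 Material: recombinant human TDP2; quantity: TDP2 enzyme at 120 nM final; medium: Tris-HCl pH 7.5 with MgCl2; compound: single concentration, 12.8 µM nominal, with 1% DMSO; incubation: 2 h enzyme incubation at 37 °C; signal: epi absorbance; measure: percent inhibition; benchmarks: high control without enzyme, low control DMSO plus TDP2; repeats: singlicate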
# IN multimer act: counter-screen for LEDGF/p75 integration inhibitors: HIV-1 integrase multimerization activators; shares compounds with LEDGF integ inh; TR-FRET HIV-1 integrase multimerization, biochemical; activation, % at 7.7 µM; actives 17% (n = 2,000); AID 1053131; in the data active means activation above about 8.9%
# TR-FRET interf: TR-FRET optical interference, LEDGF/p75 integration counter-screen | shares compounds with LEDGF integ inh | TR-FRET optical interference counterscreen, HIV-1 IN multimerization | inhibition, % at 7.7 µM | 2,000 tested, under 10 active | AID 1053135;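 active means inhibition above the mean over all tested compounds plus 3 SD, which no compound reached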;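 further: 0% = integrase with antibodies and DMSO and 100% = antibodies without integrase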
# LEDGF integ conf: LEDGF/p75-dependent HIV-1 integration inhibition, confirmation; shares compounds with LEDGF integ inh; TR-FRET LEDGF/p75-dependent HIV-1 integration, biochemical; inhibition, % at 3.7 µM; actives 36% (n = 2,000); in the data active means inhibition above about 14%
# * = called active by the depositor; / = no result shown. An excerpt weighted towards active compounds, which were near 1.8% of everything screened.
SMILES,MBD2 DNA inh,HCV core dimer,LEDGF integ inh,UHRF1 binding,TDP2 absorb,IN multimer act,TR-FRET interf,LEDGF integ conf
CCOC(=O)[C@]12CCCC=C1N(Cc1ccccc1)C(=O)[C@H](CC(=O)N1CCCCCC1)C2,0,/,23*,2,4,2,-12,-10
Cc1ccc(C)c(NC(=O)CSc2sc3c(O)cc(=O)[nH]c3c2C#N)c1,1,9,3,15,5,/,/,/
Oc1ccc(C=Nc2ccc(N3CCOCC3)cc2)c(O)c1,-3,7,19*,-3,12,19*,-97,23*
CCOc1ccc(CCNC(=O)c2ccccn2)cc1OCC,-2,/,-1,-2,7,/,/,/
CN(C(=O)COC(=O)c1cncc(Br)c1)C1CCS(=O)(=O)C1 (configuration not stated),-7,1,4,-2,-5,/,/,/
O=C(O)CCC(=O)Nc1ccc(N2CCCCCC2)cc1,-3,-22,14*,-2,13,5,-25,-10
CCOc1ccc(N=CC2=C(O)CC(c3ccco3)CC2=O)cc1 (configuration not stated),-3,1,-2,-3,12,/,/,/
CCOC(=O)C1=C(C)OC(N)=C(C#N)C1c1ccc(C)o1 (configuration not stated),-1,2,-3,-2,5,/,/,/
C/C=C\C(=O)Nc1cccc(C2=NOC3(C2)C[C@H](C(N)=O)N(C(=O)/C=C/CC)C3)c1 (some centres not stated),-1,-4,-1,0,8,/,/,/
CC(=O)N1CCN(c2nc(-c3ccco3)c3c(c2C#N)CC(C)(C)SC3)CC1,4,30,22*,7,0,-1,6,19*
COc1cccc(/C=N/NC(=O)CCc2n[nH]c(=O)[nH]c2=O)c1O,-4,1,-5,-4,-3,/,/,/
CC1(C)CC(=O)C2=C(C1)Oc1ncn(CCCn3ccnc3)c(=N)c1C2c1ccccc1 (configuration not stated),0,-3,88*,1,6,0,0,0
COC(=O)c1sc(N)c(C(=O)OC)c1COC(=O)[C@@H](NS(=O)(=O)c1cccc(Cl)c1)C(C)C,1,0,21*,1,1,-2,12,-3
O=C1c2c(O)cc(O)cc2O[C@H](c2ccc(O)c(O)c2)[C@H]1O,-6,5,23*,0,-17,2,-8,12
CC(Cc1ccccc1)NC(=O)CN1C(=O)c2ccccc2S1(=O)=O (configuration not stated),2,2,82*,-4,3,1,-3,-5
O=C(O)c1ccc(OCc2ccc(C(=O)O)o2)cc1,-4,-2,-1,1,16,/,/,/
Cc1nnc(NC(=O)c2cc(-c3ccco3)nc3ccccc23)s1,6,78*,16*,26*,-1,3,-17,29*
Cc1cc(-c2n[nH]c(=S)n2N=Cc2ccc(-c3ccccc3)cc2)n[nH]1,2,/,-1,1,6,/,/,/
c1ccc(-c2ccc3nnnn3n2)cc1,6,-3,-3,0,7,/,/,/
CCCCS(=O)(=O)N1CCCc2nc(-c3ccc(F)cc3)ccc21,-2,/,1,-1,2,/,/,/
O=C(Cn1cc(COc2ccc(-n3cccc3)cc2)nn1)NS(=O)(=O)c1ccccc1C(F)(F)F,1,/,27*,7,-2,1,-5,-14
CCOC(=O)Nc1ccc2c(c1)[C@@]1(CC(=O)N(CC(C)C)C1c1ccccc1)C(=O)N2C (some centres not stated),-1,/,-2,1,-2,/,/,/
COc1ccc(C2C(C(C)=O)=C(C)N=c3s/c(=C\c4ccco4)c(=O)n32)c(OC)c1 (configuration not stated),-2,9,15*,-3,1,-1,7,0
CC(C)CN1C(=O)[C@@]2(CC(=O)N(C)C2c2ccccc2)c2cc(-n3cc(CO)nn3)ccc21 (some centres not stated),-1,/,-2,2,-10,/,/,/
COc1cccc(NC(=O)CSc2nnc(-c3ccoc3C)n2-c2ccccc2)c1,-3,8,29*,-3,-1,2,-6,-13
SMILES,MBD2 DNA inh,HCV core dimer,LEDGF integ inh,UHRF1 binding,TDP2 absorb,IN multimer act,TR-FRET interf,LEDGF integ conf
CC1=C(C)CC(C(=O)Nc2nc(-c3ccc(C)cc3C)c(C)s2)C(C(=O)O)C1 (configuration not stated),-4,10,25*,-1,7,5,-27,0
Cc1cc(NC(=O)CSc2nc(CCC3CCCC3)nc3ccccc23)no1,-2,11,-1,0,3,/,/,/
O=C(COC(=O)c1cc(S(=O)(=O)N2CCOCC2)ccc1Cl)NC1CCCCC1,-6,/,19*,4,10,0,-2,-1
O=C([C@@H]1C[C@H]1c1ccccc1)N1CC[C@H]2[C@H](CCCN2Cc2ccc(F)cc2)C1,3,/,-2,-1,0,/,/,/
COc1ccc(N2CCN(CCCNC(=O)Cc3ccc(C(F)(F)F)cc3)CC2)cc1,4,/,-1,-2,7,/,/,/
CC1CN(C(=O)c2nn(C)cc2[N+](=O)[O-])CC(C)O1 (configuration not stated),1,-4,42*,1,2,-1,3,1
O=C(NCc1cccs1)c1ccc2sc([C@@H]3O[C@H](CO)[C@H](O)[C@H](O)[C@H]3O)nc2c1,-3,/,33*,1,-7,-1,3,-10
O=C(CCC(=O)c1ccccc1)Nc1ccccc1,1,0,14*,3,-9,0,2,-1
O=C(O)C(c1ccccc1)N1C(=O)/C(=C\c2ccc(O)c(O)c2)SC1=S (configuration not stated),-2,-16,23*,1,-6,8,-41,51*
COC1=C(N)C(=O)c2nc(C)ccc2C1=O,-2,/,20*,9,21,0,2,44*
CCn1c(Cc2cccs2)nnc1SCC(=O)Nc1cccc2ccccc12,2,/,-2,0,2,/,/,/
COc1ccc2c(c(-c3ccccc3)cn2C)c1-c1ccccc1,4,/,0,0,-4,/,/,/
O=[N+]([O-])c1cc2ccccc2c(O)c1O,-16,/,18*,-5,9,4,-20,30*
COC(=O)[C@]1(CNC(C)=O)CC(=O)N(Cc2ccc(Cl)cc2)[C@@H]1c1ccc(OC)cc1,-2,/,8,5,-18,/,/,/
O=C(C(=O)N1CCC(CNC(=O)C2COc3ccccc3O2)CC1)c1cccs1 (configuration not stated),-1,/,21*,0,9,5,-24,-1
O=C(C1CCCN1S(=O)(=O)c1cccc2ccccc12)N1CCN(c2ccccc2)CC1 (configuration not stated),-4,/,0,-3,5,/,/,/
